WT yeast gro inh – growth inhibition of WT yeast, mitochondrial fusion screen; hit rate 2.1% among 190,000; inhibition, % at 10 µM; mitochondrial fusion phenotypic screen, WT strain; in the data active means inhibition above about 58%; tested in S. cerevisiae
CHOP inh – inhibitors of CHOP induction in ER stress response; CHO-K1 CHOP-promoter luciferase, tunicamycin-induced, 15-18 h; inhibition, % at 10 µM; hit rate 3.8% among 220,000;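 active means compounds that reduced the stress-induced luciferase reporter signal by more than about 70% of percent inhibition, limit read from the data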;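 further: 0% = tunicamycin plus vehicle and 100% = wells without tunicamycin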
GRIN3A LBD mod – modulators (binders) of human NR3A ligand-binding domain. NR3A LBD differential scanning fluorimetry, Tm shift; 0% = protein alone, 100% = glycine-bound protein. Tm shift relative to glycine control, % at 25 µM. hit rate 2.5% among 340,000;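 active means melting temperature shift of at least 10% of the positive control shift, at one fixed dose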
EBV gp42 inh – inhibitors of Epstein-Barr virus glycoprotein 42. Q1HVG2. Fluorescence polarization binding assay, mP read-out. inhibition, % (tested at 21.74 µM). hit rate 0.42% among 220,000. AID 1085; in the data active means inhibition above about 50%
Target sequence (Q1HVG2 whole entry, looked up): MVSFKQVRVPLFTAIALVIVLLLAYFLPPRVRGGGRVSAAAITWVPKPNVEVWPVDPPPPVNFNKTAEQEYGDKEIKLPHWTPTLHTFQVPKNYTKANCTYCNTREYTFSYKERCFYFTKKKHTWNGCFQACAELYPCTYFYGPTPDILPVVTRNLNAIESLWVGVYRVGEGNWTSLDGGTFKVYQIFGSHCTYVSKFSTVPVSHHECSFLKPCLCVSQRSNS
MPTP block – permeability transition pore inhibition. hit rate 1.4% among 360,000. isolated mouse mitochondria, Ca2+ swelling absorbance, 30 min. inhibition, % at 10 µM;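 active means inhibition of 50% or more, scaled per plate between neutral and stimulator controls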;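 further: 0% = DMSO wells given calcium and 100% = 1 mM EGTA wells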
Tb MetRS inh – blocks T. brucei methionyl-tRNA synthetase activity | AID 624268 | inhibition, % at 11.9 µM | hit rate 0.4% among 360,000 | purified T. brucei MetRS, ATP depletion, Kinase-Glo luminescence;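 active means inhibition above a per-plate cutoff of the control wells' mean inhibition plus 3 SD, cut at about 5.5% in these data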;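 further: 0% = DMSO wells median and 100% = median of wells with control inhibitor compound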
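Dosing: 11.9 µM single point; system: parasite MetRS enzyme; technique: luminescence of leftover ATP; times: 15 min enzyme-compound preincubation, 2 h reaction, 10 min detection, 25 °C; replicates: each compound tested once; read-out basis: percent inhibition relative to median high and low control wells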
Numbers without * were called inactive; nt = no result shown. Only some compounds are listed: those with a hit (about 6.4% of all), similar ones and a draw of the others.

SMILES	WT yeast gro inh	CHOP inh	GRIN3A LBD mod	EBV gp42 inh	MPTP block	Tb MetRS inh
CCCNC(=O)NC(=O)COC(=O)c1oc2ccc(OCC)cc2c1C	2	72*	-2	-7	1	0
O=C(Nc1nnc(-c2ccco2)o1)c1cccc2ccccc12	23	-17	2	-23	0	0
CCCC(C(=O)O)N1C(=O)/C(=C2\C(=O)N(C)c3ccccc32)SC1=S (stereo not given)	nt	nt	27*	nt	-11	0
O=C(CSc1ncnc2c1cnn2-c1ccc(F)cc1)NCc1ccc2c(c1)OCO2	-4	89*	0	-23	5	0
CSc1ccc(CN(C)CC(=O)Nc2ccc(C)cc2Br)cc1	62*	37	2	-7	2	0
O=C(Nc1ccccc1)c1nnsc1S(=O)c1ccc(Cl)cc1 (stereo not given)	6	75*	-7	-5	-2	0
O=C(OCC#CCSc1nnc(-c2cccc3ccccc23)o1)c1ccco1	1	-17	-3	-15	12	0
COc1cccc(CCN2CCC(CNS(=O)(=O)c3cc(-c4cc(C)no4)ccc3OC)CC2)c1	nt	nt	-2	nt	4	0
CCCCCCCC/C=C\CCCCCCCC(=O)NCCO	nt	31	10*	nt	-1	-1
COc1cc(C(C)=O)cc(OC)c1O	nt	nt	0	nt	-1	-1
Cc1ccc(C(c2nnnn2C2CCCCC2)N(C)C2CCCCC2)cc1 (stereo not given)	81*	63	-14	-12	2	-1
COc1cc2nc(SCC(=O)NCc3ccco3)n(Cc3ccc(Cl)cc3)c(=O)c2cc1OC	-1	89*	-1	-12	7	0
CN1C(=O)C2(C(C#N)=C(N)N(c3cc(Cl)cc(Cl)c3)C3=C2C(=O)CC(C)(C)C3)c2ccccc21 (stereo not given)	13	26	0	-2	-1	0
O=c1c2c(-c3cccs3)csc2ncn1/N=C/c1ccc(OC(F)F)cc1	43	77*	-6	4	-5	0
O=C(O)c1[nH]c2ccccc2c1C(c1cc(Br)ccc1O)c1c(C(=O)O)[nH]c2ccccc12	nt	nt	11*	nt	1	0
CCOC(=O)c1c(NC(=O)CSc2nnc(-c3c[nH]c4ccccc34)n2C)sc2c1CCCC2	15	16	0	-4	0	0
CCc1ccc(C2=CC(c3cc(Br)ccc3F)n3ncnc3N2)cc1 (stereo not given)	65*	38	-7	-2	1	-1
Cn1c(/C=N/Nc2nc3ccccc3[nH]2)nc2ccccc21	64	19	5	1	1	1
Cc1ccc(NC(=O)c2ncn(CC(=O)NCc3nc4ccccc4[nH]3)n2)cc1C	nt	nt	17*	nt	0	-1
S=C(NCc1ccco1)N1CCN(C(c2ccccc2)c2ccccc2)CC1	64*	72*	-3	20	3	-1
COc1ccccc1Nc1ccc(NC(=O)c2cccc([N+](=O)[O-])c2C)cc1	nt	nt	19*	nt	4	-1
CC(C)C(=O)NCCSc1c[nH]c2ccccc12	-11	6	-1	-20	-1	1
CCOc1ccccc1OCCCOc1ccc(C)cc1Br	58*	59	-1	-17	-3	-1
Oc1ccc2ccccc2c1/C=C/c1ccc2c(Br)cc(Br)c(O)c2n1	nt	nt	15*	nt	4	0
CC(=O)c1c(C)[nH]c(C(=O)Nc2cccc(S(=O)(=O)N(C)C)c2)c1C	8	-3	-2	-5	2	0
SMILES	WT yeast gro inh	CHOP inh	GRIN3A LBD mod	EBV gp42 inh	MPTP block	Tb MetRS inh
CC(C)NC(=O)N(C)C[C@H]1Oc2c(NC(=O)Nc3ccc(C(F)(F)F)cc3)cccc2C(=O)N([C@H](C)CO)C[C@@H]1C	nt	nt	1	nt	0	0
O=C(NN1C(=O)c2ccccc2NC1c1ccco1)c1ccccc1 (stereo not given)	1	13	1	-3	-1	-1
Cc1ccc(NC(=S)Nc2cccc3cnccc23)cc1C	59*	4	-2	-4	-1	-2
COCCCN1CN(Cc2ccco2)CNC1=S	nt	6	5	2	2	1
CCc1nnc(NS(=O)(=O)c2ccc(NC(=S)NC(=O)/C=C/c3ccc(OC)cc3)cc2)s1	0	55	-3	-3	18	-1
CCc1ccc(C2NC(=S)NC3=C2C(=O)CC(C)(C)C3)cc1 (stereo not given)	-9	6	21*	-28	0	1
CCn1c(=O)c(C(=O)CN2c3ccccc3CC2C)c(N)n(Cc2ccccc2)c1=O (stereo not given)	4	87*	-2	0	0	-1
O=C(Nc1ccc(OC(F)(F)F)cc1)Nc1cccnc1	nt	-4	11*	2	39	0
COC(=O)c1ccc(NC(=O)CSC2=NC(=O)C(c3ccccc3)C(=O)N2)cc1 (stereo not given)	-24	38	12*	-20	1	0
CS(=O)(=O)c1ccc(C(=O)OCc2nnc(-c3ccc(Cl)cc3)o2)cc1[N+](=O)[O-]	20	79*	1	7	-1	-1
COC(=O)c1cc(C(=O)c2cccc(Cl)c2Cl)cn1C	-1	65	0	-8	2	0
O=C(COc1ccc(F)cc1Cl)Nc1nc(-c2ccccn2)cs1	nt	nt	nt	nt	0	0
Cc1cc(C)cc(NC(=O)Nc2ccc(NC(=O)c3ccccc3O)cc2)c1	nt	nt	25*	nt	1	0
COC(=O)CN1C(=S)N(C)C(=O)C1CC(=O)Nc1ccccc1 (stereo not given)	-6	-12	-10	-1	0	-1
CCOC(=O)C1CCN(C(=O)c2cc3c(=O)n4cccc(C)c4nc3s2)CC1	nt	nt	1	nt	2	0
Cc1cc(NC(=O)COC(=O)C(Nc2ccc(C(F)(F)F)cc2Cl)C(C)C)no1 (stereo not given)	79*	102*	6	-15	12	0
C[C@@H](NC(=O)c1[nH]cnc1C(=O)Nc1cccc(Cl)c1)c1ccccc1	nt	nt	26*	nt	3	0
COc1ccccc1N1CCN(c2ncc(C(=O)N3CCN(c4cccc(Cl)c4)CC3)c3ccccc23)CC1	59*	86*	0	7	9	0
Cn1cc(CN(CCCN2CCOCC2)C(=S)Nc2cccc(Cl)c2)c2ccccc21	30	-9	-15	-1	-1	-1
O=C(Nc1cccc(O)c1)c1cccc(NC(=O)c2cccs2)c1	nt	nt	28*	nt	0	0
Cc1ccc(S(=O)(=O)N2C[C@@H]3c4ccccc4N(S(=O)(=O)c4ccc(C)cc4)[C@@H]3[C@@H](C)C2CC(=O)c2ccccc2)cc1 (stereo not given in full)	nt	nt	3	nt	1	-2
O=S(=O)(NCc1ccc2c(c1)OCO2)c1ccc(F)cc1	nt	nt	2	nt	-2	2
O=C(NCCCCCCNC(=O)OCc1ccccc1)OCc1ccccc1	nt	nt	1	nt	3	0
O=C(Nc1ccccc1C(=O)N/N=C/c1ccncc1)c1ccccc1	77*	-7	2	-1	2	-5
O=C(Cn1c(=O)c2c(ncn2Cc2ccccc2)n(Cc2ccccc2)c1=O)NC1CC1	-12	-3	-3	-17	-1	0
COc1ccc(F)cc1-c1cc(C(=O)Nc2cccnc2)[nH]n1	nt	nt	nt	nt	5	0
C/C(=N\NC(N)=S)c1ccccc1	nt	0	-1	-15	-1	-1
CN(C)c1ccc(P(=O)(Nc2ccc([N+](=O)[O-])cc2)N2CCOCC2)c(NC(=O)c2cccs2)c1 (stereo not given)	-14	-29	1	10	3	-1
CSc1nc2ccc(NC(=O)c3ccccn3)cc2s1	nt	nt	-10	nt	1	1
